Calpain2 inh: inhibitors of pig calpain II, primary screen, biochemical, fluorogenic peptide substrate, 1536-well | inhibition, % at 16 µM | purified calpain II, 30 min | 0.37% of 220,000 active | AID 1236, 2008;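 active = inhibition above about 50%, limit read from the data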
Rad51 HR inh: human RAD51 strand exchange inhibitors, primary screen, biochemical, fluorescence; DNA repair protein RAD51 homolog 1 (Homo sapiens), Q06609; inhibition, % at 10 µM; AID 1385, 2008; hRad51 DNA strand exchange, fluorescence dequenching; 0.085% of 200,000 active;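 active = inhibition above 40% at the single screening dose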
Target sequence (Q06609 whole entry, looked up): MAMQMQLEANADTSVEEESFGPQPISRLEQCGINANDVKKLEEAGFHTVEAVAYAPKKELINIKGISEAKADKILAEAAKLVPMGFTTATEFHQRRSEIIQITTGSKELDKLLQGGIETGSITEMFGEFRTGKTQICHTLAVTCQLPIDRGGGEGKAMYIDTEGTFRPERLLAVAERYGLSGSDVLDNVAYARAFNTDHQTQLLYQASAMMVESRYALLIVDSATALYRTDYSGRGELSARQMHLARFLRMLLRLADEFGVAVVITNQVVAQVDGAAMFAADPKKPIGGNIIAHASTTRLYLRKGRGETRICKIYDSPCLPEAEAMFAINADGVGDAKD
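Material: Human Rad51 nucleoprotein filaments preassembled on unlabelled ssDNA | Also added: Labelled 47-mer dsDNA for strand exchange | Dosing: Single dose, 10 µM final compound | Schedule: 30-min compound preincubation and 15-min exchange, both room temperature | Technique: Fluorescence dequenching at 485/520 nm | Measure: Percent inhibition relative to plate controls and blanks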
PMI activator: activators of human PMI, primary screen, biochemical, fluorescence intensity, near-Km mannose 6-phosphate; Mannose-6-phosphate isomerase (Homo sapiens), P34949; purified human PMI, coupled resazurin fluorescence, 20 min; stronger effect = higher value; 1 = vehicle control, 0 substrate-free wells; activation factor at 20 µM; 0.005% of 190,000 active; AID 1214, 2008;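 active = activation factor of 2 or more at 20 µM, relative to plate controls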
WT yeast gro inh: growth inhibition of WT strain, primary screen, mitochondrial fusion inhibitor project, WT and mutant strains, chemical genetic | mitochondrial fusion phenotypic screen | inhibition, % at 10 µM | 2.1% of 190,000 active | AID 1362, 2008; in the data active = inhibition above about 58%; tested in S. cerevisiae
PMI act hi M6P: human PMI activators, high substrate, primary screen, biochemical, fluorescence intensity, near-saturating mannose 6-phosphate | coupled PMI enzyme assay, resazurin fluorescence, 20 min; stronger effect = higher value; 1 = untreated enzyme, 0 = substrate-free blank | activation factor at 20 µM | 0.34% of 190,000 active;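 active = activation factor of 2 or more at 20 µM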
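Material: human phosphomannose isomerase with PGI, G6PDH, diaphorase coupling enzymes. Quantity: 15 ng/mL PMI. Medium: HEPES pH 7.4 buffer with MgCl2 and Tween-20. Reagent: Near-saturating mannose-6-phosphate, 1.0 mM. Compound: 20 µM single dose. Times: enzyme reaction with compound 20 min at room temperature. Detection: resorufin fluorescence at Ex 544/Em 590 nm.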
Lmaj promast: Leishmania major promastigote growth inhibition, primary screen; Leishmania major promastigotes, resazurin fluorescence viability; inhibition, % at 10 µM; 9% of 200,000 active; in the data active = inhibition above about 50%;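 also: promastigotes grown with compound for 44 hours at 28 °C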
Hits are given with their value; 0 = inactive; - = not tested or not shown. Sampled rows, rich in hits. Any-hit rate of the full collection: about 9.8%.

SMILES | Calpain2 inh | Rad51 HR inh | PMI activator | WT yeast gro inh | PMI act hi M6P | Lmaj promast
CCCC(=O)Nc1cc(OC)c(C(=O)OC)cc1Cl | 0 | 0 | 0 | 0 | 0 | 0
CCC[N+](CC#Cc1ccccc1)(CCC)CC(=O)c1ccc(Cl)cc1 | 0 | 0 | 0 | 0 | 0 | 100
Cc1ccc(-n2cccc2/C=C2\C(=N)N3N=C(C(C)C)SC3=NC2=O)cc1 | 0 | 0 | 0 | 81 | 0 | 0
COc1cccc(-n2cnc3sc(C)cc3c2=O)c1 | 0 | 0 | 0 | 0 | 0 | 0
C=C(C)Cn1c(SCC(=O)O)nnc1-c1ccc(OC)cc1 | 0 | 0 | 0 | 0 | 0 | 0
Cc1ccc(OCc2nnc(SCc3ccc(C#N)cc3)n2-c2ccc(C)cc2)cc1 | 0 | 0 | 0 | 0 | 0 | 100
CCOc1ccccc1NC(=O)C(OC(=O)c1ccc(O)cc1)c1ccccc1 (stereo not drawn) | 0 | 0 | 0 | 77.4 | 0 | 0
N#C/C(=C\c1c(Cl)cccc1Cl)c1nc2ccccc2[nH]1 | 0 | 0 | - | - | - | -
Cc1cc(OCC(=O)N2CCOCC2)c(C(C)C)cc1Cl | 0 | 0 | 0 | 0 | 0 | 80
O=C1c2ccccc2C(=O)N1CC(=O)N1c2ccccc2CCc2ccccc21 | 0 | 0 | 0 | 0 | 0 | 0
Cc1nnc(SCC(=O)NNC(=O)c2ccccc2)n1-c1ccccc1 | 0 | 0 | 0 | 0 | 0 | 66.2
CCOC(=O)N1CCN(C(=O)COc2ccc(Cl)cc2)CC1 | 0 | 0 | 0 | 0 | 0 | 0
CC(C)Oc1ccc(CNCCC2(C(C)C)CCOC(C)(C)C2)cc1 (stereo not drawn) | 0 | 0 | 0 | 0 | 0 | 95
Cc1cc[n+](CC(=O)c2ccc(NC(=O)c3ccccc3)cc2)c2ccccc12 | 0 | 0 | 0 | 60.5 | 0 | 0
COCCN(C(=O)CSc1nnc(-c2ccccc2F)n1C)c1c(N)n(Cc2ccccc2)c(=O)[nH]c1=O | 0 | 0 | 0 | 0 | 0 | 0
Cc1ccc(C(=O)OCC(=O)Nc2c(Cl)cc(S(N)(=O)=O)cc2Cl)o1 | 0 | - | - | - | - | -
C[n+]1cccc2cccc([O-])c21 | 0 | 0 | - | - | - | -
Cc1ccc(NC(=O)c2ccc3ccccc3n2)cc1S(=O)(=O)N1CCOCC1 | 0 | 0 | 0 | 0 | 0 | 0
Cc1c(NC(=S)NC(=O)c2cc3ccccc3o2)c(=O)n(-c2ccccc2)n1C | 0 | 0 | 0 | 0 | 0 | 53
CCc1cccc2c(C(=S)N3CCOCC3)c[nH]c12 | 0 | 0 | 0 | 0 | 0 | 0
CC(C)CC(C)c1cc(N)nc2nc3ccccc3n12 (stereo not drawn) | 0 | 0 | 0 | 0 | 0 | 0
Cc1cccc(CNc2ncc(-c3cccc([N+](=O)[O-])c3)n2C)c1 | 0 | 0 | 0 | 0 | 0 | 0
Cc1cc(NC(=O)CCN2CCC(C(N)=O)CC2)ccc1Br | 0 | 0 | 0 | 0 | 0 | 82
CC(C)C(NC(=O)C12CC3CC(CC(C3)C1)C2)C(=O)N/N=C/C1=C(N2CCOCC2)C(=C\c2ccc([N+](=O)[O-])cc2)/CC1 (stereo not drawn) | 0 | - | 0 | 0 | 0 | 97
Cn1cc(C(=O)N/N=C/c2c(O)ccc3ccccc23)ccc1=O | 0 | 0 | 0 | 0 | 0 | 99
SMILES | Calpain2 inh | Rad51 HR inh | PMI activator | WT yeast gro inh | PMI act hi M6P | Lmaj promast
CNC(CC(=O)c1ccc([N+](=O)[O-])cc1)C(Cl)(Cl)Cl (stereo not drawn) | 0 | 0 | 0 | 0 | 0 | 100.2
COc1ccccc1-n1c(SCC(=O)Nc2ccc(Br)cc2)nc(O)cc1=O | 0 | - | - | - | - | -
CC(C)Cn1c(N)c(C(=O)CSc2cc(Cl)ccc2Cl)c(=O)n(C)c1=O | 0 | - | 0 | 0 | 0 | 0
COc1ccc2c(=O)c3c(=O)n(Cc4ccco4)c(-c4ccc(C)cc4)nc3oc2c1 | 0 | 0 | 0 | 0 | 0 | 59.2
CN(C(=O)Nc1cccc(C(F)(F)F)c1)C1CCCCC1 | 0 | 0 | - | - | - | -
CCCN(CCC)Cc1cc(=O)oc2cc3c(cc12)CCC3 | 0 | 0 | - | - | - | -
Cc1ccc(C)c(N2CCN(C(=O)C34CC5CC(C3)CC(n3nnc(C)n3)(C5)C4)CC2)c1 | 0 | 0 | - | - | - | -
COc1ccc(OCc2nc(-c3ccc(F)c(F)c3)cs2)cc1 | 0 | 0 | - | - | - | -
CC(=O)Nc1cccc(Oc2ncnc3scc(-c4ccc(C(C)C)cc4)c23)c1 | 0 | 0 | 0 | 72 | 0 | 0
